Data on two molecules can be found in ChEMBL document CHEMBL5316292 (J Med Chem, 2023).

Assay [1] has as its target Bromodomain-containing protein 2 (Homo sapiens, UniProt P25440). Nature of the assay: Induction of BRD2 degradation in human MDA-MB-231 cells assessed as decrease in BET half life at 50 ug/ml incubated for 8 hrs by immunoblotting analysis. The settings on record: dose 50.0 µg/ml. The assay is classed as cell-based. In outline: (§1)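 MDA-MB-231 time-course. Cells given 50 µg/mL cycloheximide plus DMSO, or 50 µg/mL cycloheximide plus 10 µM compound. RIPA lysates immunoblotted for BRD2, BRD3 and BRD4 with GAPDH as control.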

The target in assay [2] is Bromodomain-containing protein 3 (Homo sapiens, UniProt Q15059). Nature of the assay: Induction of BRD3 degradation in human MDA-MB-231 cells assessed as decrease in BET half life at 50 ug/ml incubated for 8 hrs by immunoblotting analysis. The assay is classed as cell-based. Particulars: dose 50.0 µg/ml. In outline:
as §1
For orientation: In western blotting, separated proteins are transferred to a membrane and probed.

Assay [3] has as its target Bromodomain-containing protein 4 (Homo sapiens, UniProt O60885). Nature of the assay: Induction of BRD4 degradation in human MDA-MB-231 cells assessed as decrease in BET half life at 50 ug/ml incubated for 8 hrs by immunoblotting analysis. The settings on record: dose 50.0 µg/ml. The assay is classed as cell-based. In outline: as §1
Another assay relates to PC-3. Nature of the assay: Cytotoxicity against human PC-3 cells assessed as reduction in cell viability measured after 5 days by Cell-Titer glo assay. The assay is classed as functional, cell-based. The settings on record: PC-3, 120 h.

The source made the active and inactive calls. The calls are words filed in the database; no cut-off is given here.

Sequence of Bromodomain-containing protein 2 (P25440 whole entry, looked up): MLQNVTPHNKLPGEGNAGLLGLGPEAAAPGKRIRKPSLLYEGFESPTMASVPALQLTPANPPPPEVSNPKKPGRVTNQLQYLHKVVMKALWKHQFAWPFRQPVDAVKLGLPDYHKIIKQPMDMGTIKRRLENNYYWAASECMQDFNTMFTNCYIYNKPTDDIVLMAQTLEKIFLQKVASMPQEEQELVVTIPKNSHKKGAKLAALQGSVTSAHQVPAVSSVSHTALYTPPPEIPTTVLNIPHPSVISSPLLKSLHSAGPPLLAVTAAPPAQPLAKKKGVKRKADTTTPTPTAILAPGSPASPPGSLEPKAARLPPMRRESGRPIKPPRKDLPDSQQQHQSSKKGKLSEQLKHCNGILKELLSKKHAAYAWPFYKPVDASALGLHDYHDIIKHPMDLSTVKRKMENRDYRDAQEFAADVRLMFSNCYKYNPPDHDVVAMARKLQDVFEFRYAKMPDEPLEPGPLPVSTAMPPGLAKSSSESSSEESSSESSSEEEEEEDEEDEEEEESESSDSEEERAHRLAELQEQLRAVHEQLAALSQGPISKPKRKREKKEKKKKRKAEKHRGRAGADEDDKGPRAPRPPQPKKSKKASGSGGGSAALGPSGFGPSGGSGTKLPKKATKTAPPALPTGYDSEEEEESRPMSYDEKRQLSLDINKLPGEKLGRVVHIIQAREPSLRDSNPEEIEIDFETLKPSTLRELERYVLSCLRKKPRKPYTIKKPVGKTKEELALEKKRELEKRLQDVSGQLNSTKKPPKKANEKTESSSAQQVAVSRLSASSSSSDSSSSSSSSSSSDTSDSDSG
Sequence of Bromodomain-containing protein 3 (Q15059 2-726 limits assumed): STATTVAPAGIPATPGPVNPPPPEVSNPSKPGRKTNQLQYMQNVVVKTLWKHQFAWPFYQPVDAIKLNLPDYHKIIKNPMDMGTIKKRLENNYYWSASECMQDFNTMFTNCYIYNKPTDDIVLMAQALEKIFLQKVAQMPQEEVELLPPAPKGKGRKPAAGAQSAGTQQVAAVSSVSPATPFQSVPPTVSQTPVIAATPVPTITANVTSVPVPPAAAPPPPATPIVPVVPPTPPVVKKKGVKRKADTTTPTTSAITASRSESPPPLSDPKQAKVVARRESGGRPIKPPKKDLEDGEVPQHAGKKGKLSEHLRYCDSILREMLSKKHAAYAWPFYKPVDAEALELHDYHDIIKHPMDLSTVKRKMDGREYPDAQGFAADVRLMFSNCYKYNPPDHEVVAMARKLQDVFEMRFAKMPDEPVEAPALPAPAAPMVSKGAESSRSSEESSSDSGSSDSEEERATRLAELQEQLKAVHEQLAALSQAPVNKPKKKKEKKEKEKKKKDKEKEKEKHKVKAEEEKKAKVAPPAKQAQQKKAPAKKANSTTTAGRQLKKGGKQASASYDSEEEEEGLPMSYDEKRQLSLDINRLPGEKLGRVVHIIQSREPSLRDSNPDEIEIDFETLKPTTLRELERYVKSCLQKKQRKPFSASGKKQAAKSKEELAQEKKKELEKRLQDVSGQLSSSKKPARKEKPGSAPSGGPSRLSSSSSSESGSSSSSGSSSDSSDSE

On to `C[C@@H]1C[C@@H]([C@H](O)CC2CC(=O)NC(=O)C2)C(=O)[C@@H](C)C1`, for which the outcome in assay [1], in assay [2] and in assay [3] was inactive.

As usually defined, the EC50 is the midpoint of the concentration-response curve. Take `Cc1sc2c(c1C)C(c1ccc(Cl)cc1)=N[C@@H](CC(=O)NCCCCNC(=O)COc1cccc3c1C(=O)N(C1CCC(=O)NC1=O)C3=O)c1nnc(C)n1-2` (some centres undefined): in the assay with PC-3, the EC50 turned out to be 50 nM.
